Assay results of several laboratories.
Compare with care: the assays were run in different laboratories.
Target: Mitogen-activated protein kinase kinase kinase 6 (MAP3K6, Homo sapiens, UniProt O95382)
Residues used in one study (O95382 1-1288): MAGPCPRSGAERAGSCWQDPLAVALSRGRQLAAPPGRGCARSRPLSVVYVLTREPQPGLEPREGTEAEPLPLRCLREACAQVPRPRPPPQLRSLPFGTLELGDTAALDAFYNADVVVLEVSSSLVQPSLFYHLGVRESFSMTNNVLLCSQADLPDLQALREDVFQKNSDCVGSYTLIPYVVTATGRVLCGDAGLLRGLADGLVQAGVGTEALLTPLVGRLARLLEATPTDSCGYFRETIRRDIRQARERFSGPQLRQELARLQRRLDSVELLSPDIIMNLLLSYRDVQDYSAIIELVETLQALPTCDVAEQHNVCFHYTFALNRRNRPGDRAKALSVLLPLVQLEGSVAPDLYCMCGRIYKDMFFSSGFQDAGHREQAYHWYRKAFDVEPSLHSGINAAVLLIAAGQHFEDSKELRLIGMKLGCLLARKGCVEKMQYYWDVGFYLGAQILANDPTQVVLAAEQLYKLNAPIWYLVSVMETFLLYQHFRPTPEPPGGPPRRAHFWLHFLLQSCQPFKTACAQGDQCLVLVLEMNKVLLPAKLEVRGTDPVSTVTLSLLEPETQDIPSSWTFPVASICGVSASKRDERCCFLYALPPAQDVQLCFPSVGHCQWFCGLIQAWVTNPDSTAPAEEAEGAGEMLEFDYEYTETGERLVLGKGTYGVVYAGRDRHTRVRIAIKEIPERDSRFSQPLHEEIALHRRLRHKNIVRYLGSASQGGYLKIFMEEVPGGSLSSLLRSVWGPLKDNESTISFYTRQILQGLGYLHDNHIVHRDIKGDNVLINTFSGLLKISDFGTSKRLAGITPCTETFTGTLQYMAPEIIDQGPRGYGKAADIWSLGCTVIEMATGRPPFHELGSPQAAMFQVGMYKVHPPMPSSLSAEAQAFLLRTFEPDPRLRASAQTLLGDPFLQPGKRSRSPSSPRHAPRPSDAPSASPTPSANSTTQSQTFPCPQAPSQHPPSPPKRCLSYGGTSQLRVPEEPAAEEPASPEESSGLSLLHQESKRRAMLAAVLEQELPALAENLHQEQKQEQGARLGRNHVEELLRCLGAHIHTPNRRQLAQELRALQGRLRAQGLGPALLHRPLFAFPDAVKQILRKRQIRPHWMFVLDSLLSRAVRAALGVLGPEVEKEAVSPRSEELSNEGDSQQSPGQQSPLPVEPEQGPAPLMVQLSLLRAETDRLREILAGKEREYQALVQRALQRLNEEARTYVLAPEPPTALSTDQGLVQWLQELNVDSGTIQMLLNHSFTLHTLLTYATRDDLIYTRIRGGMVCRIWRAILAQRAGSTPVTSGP

CC1CCCN1c1nccc(-c2cnn3ncccc23)n1 (stereo not shown)
remaining binding (binding; 1 µM): 100%

O=C(NCC1CCOCC1)c1n[nH]cc1NC(=O)c1c(F)cccc1F
remaining binding (binding, competition with immobilised ligand; 1 µM): 77%

FC(F)(F)Oc1cccc(-c2cnc3ccc(-c4ccncc4)nn23)c1
remaining binding (cell-free assay, competition with immobilised ligand; 5 µM): 96%

c1cncc(-c2cccc(Nc3nccc(NC4CCCCC4)n3)c2)c1
remaining binding (binding, competition with immobilised ligand; 10 µM): 100%

C=CC(=O)N1CCC(C(=O)NCC(=O)N2CCN(c3nc(-c4cnc(N)nc4C(F)F)nc(N4CCOCC4)n3)CC2)CC1
remaining binding (binding, competition with immobilised ligand; 1 µM): 100%

CN(C)c1nccc(-c2cnn3ncccc23)n1
remaining binding (binding; 1 µM): 74%

CCOCCn1cc(C(=O)Nc2ccc(-n3nc(-c4cccnc4)cc3C(F)(F)F)cn2)ccc1=O
remaining binding (cell-free assay, competition with immobilised ligand; 1 µM): 86%

O=C(c1ccc(Nc2ncc(Cl)c(-c3ccc(Cl)s3)n2)cc1)N1CCC(N2CCCC2)CC1
remaining binding (binding, competition with immobilised ligand; 1 µM): 66%

F[C@@H]1CCN(c2nccc(-c3cnn4ncccc34)n2)C1
remaining binding (binding; 1 µM): 76%

COc1cnc(Nc2cccc(S(N)(=O)=O)c2)nc1N1CCN(c2ccccc2)CC1
remaining binding (binding, competition with immobilised ligand; 1 µM): 93%

CSc1cccnc1N1CCN(Cc2nc3ccccc3[nH]2)CC1
remaining binding (cell-free assay, competition with immobilised ligand; 1 µM): 92%

O=C(NCCCN1CCOCC1)c1ccc(Nc2nccc(-c3cc4ccccc4s3)n2)cc1
remaining binding (binding, competition with immobilised ligand; 1 µM): 98%

CS(=O)(=O)N1CCCC(NC(=O)[C@H](CCC2CCCCC2)NC(=O)c2ccc(CNC(=O)c3cnc4ccccn34)cc2)C1 (stereo partly shown)
remaining binding (cell-free assay, competition with immobilised ligand; 0.1 µM): 100%

c1cnn2ncc(-c3ccnc(N4CCC45COC5)n3)c2c1
remaining binding (binding; 1 µM): 61%

CNC(=O)Nc1ccc2c(c1)CC[C@@]21OC(=O)N(CC(=O)N(Cc2ccc(F)cc2)[C@@H](C)C(F)(F)F)C1=O
remaining binding (cell-free assay, competition with immobilised ligand; 1 µM): 86%

O=C(NCCCN1CCOCC1)c1ccc(Nc2ncc(Cl)c(-c3ccc(Cl)s3)n2)cc1
remaining binding (binding, competition with immobilised ligand; 1 µM): 83%

C[C@@H]1CCN(c2nccc(-c3cnn4ncccc34)n2)C1
remaining binding (binding; 1 µM): 55%

CNCc1ccccc1-c1csc([C@H](C)Nc2nc(C)nc3cc(OC)c(OC)cc23)c1
remaining binding (cell-free assay, competition with immobilised ligand; 1 µM): 100%

CN(C)c1nccc(-c2cnc3ncccn23)n1
remaining binding (binding; 1 µM): 67%

CO[C@@H](C)c1c(Nc2ccc([C@@H](N(C)C(=O)C3CCS(=O)(=O)CC3)C(F)(F)F)cc2)cnc2cc(Cl)nn12
remaining binding (cell-free assay, competition with immobilised ligand; 1 µM): 100%

N[C@H]1CCN(c2nccc(-c3cnn4ncccc34)n2)C1
remaining binding (binding; 1 µM): 82%

CN([C@@H]1CCc2c(CC(=O)O)c3ccccc3n2C1)S(=O)(=O)c1ccc(F)cc1
remaining binding (cell-free assay, competition with immobilised ligand; 1 µM): 80%
